In ChEMBL document CHEMBL4814059, “Redefining the Histone Deacetylase Inhibitor Pharmacophore: High Potency with No Zinc Cofactor Interaction” (ACS Med Chem Lett, 2021):
Activity calls are given as the source filed them. The rule behind the calls is not given here.

Columns and labels:
Histone deacetylase 2 = Histone deacetylase 2 (Homo sapiens, UniProt Q92769); assay: Inhibition of recombinant human C-terminal FLAG-tagged HDAC2 expressed in human HEK293F cells using Fluor-de-lys substrate as substrate incubated for 3 hrs followed by substrate addition and measured after 60 mins by fluorescence based assay
Histone deacetylase 2, sequence (Q92769 whole entry): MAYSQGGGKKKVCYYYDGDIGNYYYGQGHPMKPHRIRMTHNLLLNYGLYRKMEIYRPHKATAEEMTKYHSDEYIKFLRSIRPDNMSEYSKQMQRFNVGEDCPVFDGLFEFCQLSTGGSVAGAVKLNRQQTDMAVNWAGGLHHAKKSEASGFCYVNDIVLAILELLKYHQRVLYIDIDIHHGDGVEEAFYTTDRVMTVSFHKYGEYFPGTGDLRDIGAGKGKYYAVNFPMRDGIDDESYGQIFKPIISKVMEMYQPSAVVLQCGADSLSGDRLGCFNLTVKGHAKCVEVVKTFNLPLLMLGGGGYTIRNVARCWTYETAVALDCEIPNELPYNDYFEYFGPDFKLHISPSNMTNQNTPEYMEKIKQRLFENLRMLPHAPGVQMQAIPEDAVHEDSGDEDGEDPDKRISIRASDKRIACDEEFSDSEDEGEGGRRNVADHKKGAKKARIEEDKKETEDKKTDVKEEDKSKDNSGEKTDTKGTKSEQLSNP

[1] = molecular target: T1, Class 1 histone deacetylase (Homo sapiens, UniProt Q13547+O15379+Q92769+Q9BY41); type: tissue-based; details: 2c4
T1 sequence (O15379 whole entry, looked up): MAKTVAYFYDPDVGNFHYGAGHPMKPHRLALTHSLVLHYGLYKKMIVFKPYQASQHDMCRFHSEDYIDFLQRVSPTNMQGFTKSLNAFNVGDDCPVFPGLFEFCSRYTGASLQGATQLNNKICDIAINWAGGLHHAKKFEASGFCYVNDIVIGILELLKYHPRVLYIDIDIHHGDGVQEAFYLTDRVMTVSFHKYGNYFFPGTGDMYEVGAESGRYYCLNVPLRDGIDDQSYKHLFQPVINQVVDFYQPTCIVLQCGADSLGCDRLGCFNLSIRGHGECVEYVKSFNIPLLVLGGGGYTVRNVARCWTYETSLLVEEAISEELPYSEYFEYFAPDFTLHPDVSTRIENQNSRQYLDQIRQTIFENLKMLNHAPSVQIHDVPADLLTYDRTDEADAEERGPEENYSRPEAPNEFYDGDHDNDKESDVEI
T1 sequence (Q13547 whole entry, looked up): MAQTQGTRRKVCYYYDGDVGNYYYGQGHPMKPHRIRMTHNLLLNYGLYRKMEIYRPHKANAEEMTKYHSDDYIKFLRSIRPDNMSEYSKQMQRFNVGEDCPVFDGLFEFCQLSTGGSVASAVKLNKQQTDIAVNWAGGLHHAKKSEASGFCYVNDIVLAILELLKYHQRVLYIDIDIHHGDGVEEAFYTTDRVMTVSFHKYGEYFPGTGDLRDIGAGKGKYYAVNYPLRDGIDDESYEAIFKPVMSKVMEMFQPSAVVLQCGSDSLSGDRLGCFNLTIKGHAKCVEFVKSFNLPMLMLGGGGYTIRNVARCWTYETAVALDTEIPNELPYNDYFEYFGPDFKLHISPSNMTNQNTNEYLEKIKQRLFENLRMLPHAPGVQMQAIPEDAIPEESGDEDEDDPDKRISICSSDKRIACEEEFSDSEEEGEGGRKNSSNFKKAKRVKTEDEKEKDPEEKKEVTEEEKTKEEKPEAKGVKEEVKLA
T1 sequence (Q92769 whole entry, looked up): as the sequence (Q92769 whole entry) above
T1 sequence (Q9BY41 whole entry, looked up): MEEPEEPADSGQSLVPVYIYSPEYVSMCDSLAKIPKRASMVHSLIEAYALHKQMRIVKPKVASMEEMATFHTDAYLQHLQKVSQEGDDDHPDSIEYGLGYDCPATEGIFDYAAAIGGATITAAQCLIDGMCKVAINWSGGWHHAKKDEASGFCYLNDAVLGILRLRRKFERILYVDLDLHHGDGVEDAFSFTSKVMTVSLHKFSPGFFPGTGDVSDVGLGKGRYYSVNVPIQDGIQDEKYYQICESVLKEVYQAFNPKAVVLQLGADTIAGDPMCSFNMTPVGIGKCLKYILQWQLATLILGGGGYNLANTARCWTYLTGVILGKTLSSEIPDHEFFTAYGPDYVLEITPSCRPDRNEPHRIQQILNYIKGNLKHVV

Histone deacetylase 1 = Histone deacetylase 1 (Homo sapiens, UniProt Q13547); assay: Inhibition of recombinant human C-terminal FLAG-tagged HDAC1 expressed in human HEK293F cells using Fluor-de-lys substrate as substrate incubated for 3 hrs followed by substrate addition and measured after 60 mins by fluorescence based assay
Histone deacetylase 1, sequence (Q13547 whole entry, the tested form may be a part): as the sequence (Q13547 whole entry, looked up) above

Histone deacetylase 3 [2] = molecular target: T2, Histone deacetylase 3 (Homo sapiens, UniProt O15379); assay: Inhibition of recombinant human FLAG-tagged HDAC3 expressed in human HEK293F cells co-expressing His6-tagged SMRT (1 to 899 residues) using Fluor-de-lys substrate as substrate incubated for 3 hrs followed by substrate addition and measured after 60 mins by fluorescence based assay
T2 sequence (O15379 whole entry, the tested form may be a part): as the sequence (O15379 whole entry, looked up) above

[3] = Fraction unbound in rat plasma; type: ADME, cell-free
Cytochrome P450 2C9 = Cytochrome P450 2C9 (Homo sapiens, UniProt P11712); assay: Inhibition of CYP2C9 in human liver microsomes assessed as reduction in 4'-hydroxy diclofenac level using diclofenac as substrate incubated for 10 mins by LC-MS/MS analysis; type: ADME
Cytochrome P450 2C9, sequence (P11712 whole entry): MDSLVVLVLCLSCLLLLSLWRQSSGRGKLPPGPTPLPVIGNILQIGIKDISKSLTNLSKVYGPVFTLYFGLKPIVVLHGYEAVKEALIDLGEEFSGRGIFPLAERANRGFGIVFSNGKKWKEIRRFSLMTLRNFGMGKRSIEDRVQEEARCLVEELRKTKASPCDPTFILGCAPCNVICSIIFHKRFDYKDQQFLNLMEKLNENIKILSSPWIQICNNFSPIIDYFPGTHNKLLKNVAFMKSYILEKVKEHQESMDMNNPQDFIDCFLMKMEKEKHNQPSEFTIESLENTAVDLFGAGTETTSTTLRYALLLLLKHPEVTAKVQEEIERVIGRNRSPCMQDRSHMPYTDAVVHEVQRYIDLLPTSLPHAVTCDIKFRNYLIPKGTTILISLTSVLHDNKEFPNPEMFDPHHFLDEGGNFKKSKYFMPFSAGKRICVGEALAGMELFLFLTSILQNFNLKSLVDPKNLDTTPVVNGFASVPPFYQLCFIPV

[4] = molecular target: T1, Class 1 histone deacetylase; assay: Inhibition of class 1 HDAC in human Jurkat 2C4 model of HIV latency assessed as reactivation of HIV latency incubated for 18 to 24 hrs in presence of 5% heat inactivated NHS by Steady-Glo luciferase assay; type: tissue-based
[5] = molecular target: T1, Class 1 histone deacetylase; assay: Inhibition of class 1 HDAC in quiescent human primary T-cell model of VSV-G pseudotyped HIV-1 latency assessed as reactivation of HIV latency incubated for 24 hrs in presence of 10% FBS by NanoGlo luciferase assay; type: tissue-based
[6] = molecular target: T3, Nuclear receptor subfamily 1 group I member 2 (Homo sapiens, UniProt O75469); assay: Activation of PXR (unknown origin) expressed in human DPX2 cells co-expressing luciferase gene under control of CYP3A4 promoter assessed as induction of CYP3A4 transcriptional activity incubated for overnight by luminescence based analysis; type: ADME, cell-based
T3 sequence (O75469 whole entry): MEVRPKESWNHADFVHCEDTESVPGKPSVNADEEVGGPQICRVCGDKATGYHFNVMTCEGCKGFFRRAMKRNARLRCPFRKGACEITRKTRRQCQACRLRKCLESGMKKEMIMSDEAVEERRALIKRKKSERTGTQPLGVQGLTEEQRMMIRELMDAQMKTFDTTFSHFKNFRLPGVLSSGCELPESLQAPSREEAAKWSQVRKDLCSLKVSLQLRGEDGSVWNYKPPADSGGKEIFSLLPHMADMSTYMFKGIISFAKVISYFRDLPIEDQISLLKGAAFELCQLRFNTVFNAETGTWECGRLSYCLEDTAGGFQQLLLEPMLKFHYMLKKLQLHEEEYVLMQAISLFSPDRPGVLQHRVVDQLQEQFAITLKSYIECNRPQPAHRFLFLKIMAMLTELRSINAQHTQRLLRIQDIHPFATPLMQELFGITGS

Histone deacetylase 3 [7] = molecular target: T2, Histone deacetylase 3; assay: Inhibition of recombinant human FLAG-tagged HDAC3 expressed in human HEK293F cells co-expressing His6-tagged SMRT (1 to 899 residues) assessed as rapid dissociation inhibition using Fluor-de-lys substrate as substrate measured after compound dilution by jump dilution based analysis
[8] = Genotoxicity in Salmonella typhimurium TA100 in presence of liver S9 fraction by Ames test; type: toxicity, subcellular; details: salmonella enterica subsp. enterica serovar typhimurium
In short: (§1)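 Exploratory, non-GLP Ames mutagenicity test run on a 3-strain panel.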

[9] = Genotoxicity in Salmonella typhimurium TA98 in presence of liver S9 fraction by Ames test; type: toxicity, subcellular; details: salmonella enterica subsp. enterica serovar typhimurium; in short: as §1
[10] = Plasma clearance in Wistar Han rat; type: ADME
[11] = molecular target: 5-hydroxytryptamine receptor 2B (Homo sapiens, UniProt P41595); assay: Inhibition of human 5HT2B receptor
5-hydroxytryptamine receptor 2B, sequence (P41595 whole entry): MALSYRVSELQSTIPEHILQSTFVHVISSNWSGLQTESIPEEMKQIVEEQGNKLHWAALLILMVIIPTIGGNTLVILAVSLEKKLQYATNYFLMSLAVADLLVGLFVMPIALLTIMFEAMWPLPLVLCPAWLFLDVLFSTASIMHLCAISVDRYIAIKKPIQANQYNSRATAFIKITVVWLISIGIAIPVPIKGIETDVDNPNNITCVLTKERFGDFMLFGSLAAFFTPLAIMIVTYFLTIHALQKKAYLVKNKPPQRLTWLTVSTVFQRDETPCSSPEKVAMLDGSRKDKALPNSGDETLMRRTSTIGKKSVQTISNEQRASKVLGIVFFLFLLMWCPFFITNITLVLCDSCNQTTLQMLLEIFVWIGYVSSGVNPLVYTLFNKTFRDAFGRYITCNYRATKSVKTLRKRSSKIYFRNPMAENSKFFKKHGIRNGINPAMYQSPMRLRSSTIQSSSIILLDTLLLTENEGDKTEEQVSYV
In short: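 Off-target selectivity screen of 115 receptor, enzyme and transporter binding and biochemical assays. Compound tested in duplicate at 10 μM.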

[12] = Oral bioavailability in Wistar Han rat; type: ADME, organism-based; details: in vivo
[13] = molecular target: T1, Class 1 histone deacetylase; assay: Ratio of IC50 for inhibition of class 1 HDAC in human Jurkat 2C4 model of HIV latency in presence of 5% heat inactivated NHS to IC50 for inhibition of class 1 HDAC in human Jurkat 2C4 model of HIV latency in presence of 0.1% heat inactivated NHS by Steady-Glo luciferase assay
In short: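 Latent HIV luciferase-reporter Jurkat cells were treated with compound and latency reversal was read as increased luminescence. […] Values are means of at least two measurements.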

[14] = Half life in Wistar Han rat; type: ADME; details: in vivo
[15] = Genotoxicity in Salmonella typhimurium TA1535 in presence of liver S9 fraction by Ames test; type: toxicity, subcellular; details: salmonella enterica subsp. enterica serovar typhimurium; in short: as §1
Histone deacetylase 3 [16] = molecular target: T2, Histone deacetylase 3; assay: Inhibition of recombinant human FLAG-tagged HDAC3 expressed in human HEK293F cells co-expressing His6-tagged SMRT (1 to 899 residues) assessed as fast-on/fast-off kinetics inhibition using Fluor-de-lys substrate as substrate by fluorescence based analysis

| Structure (SMILES) | IC50 (Histone deacetylase 2) | IC50 [1] | IC50 (Histone deacetylase 1) | IC50 (Histone deacetylase 3 [2]) | Fu [3] | IC50 (Cytochrome P450 2C9) | EC50 [6] | also measured |
| --- | --- | --- | --- | --- | --- | --- | --- | --- |
| COc1nc2ccccc2cc1-c1cnc([C@H](C)NC(=O)C2CN(C)C2)[nH]1 | > 50 µM | > 40 µM | > 50 µM | > 50 µM |  |  |  |  |
| CCC(=O)CCCCC[C@H](NC(=O)C1CN(C)C1)c1ncc(-c2cc3ccccc3nc2OC)[nH]1 |  |  |  |  | 0.0574 |  |  |  |
| CCCCCCCC[C@H](NC(=O)C1CN(C)C1)c1ncc(-c2cc3ccccc3nc2OC)[nH]1 | > 50 µM | > 40 µM | 18 µM | 5.2 µM |  |  |  |  |
| CCCC[C@H](NC(=O)[C@H](CN)c1c(C)[nH]c2ccc(OC)cc12)c1ncc(-c2cc3ccccc3nc2OC)[nH]1 |  |  |  |  | < 0.0001 |  |  |  |
| CCCC[C@H](NC(=O)[C@H](CN)c1c(C)[nH]c2ccc(O)cc12)c1ncc(-c2cc3ccccc3nc2OC)[nH]1 | 0.005 µM | 1.3 µM | 0.002 µM | 0.0047 µM | < 0.0001 | > 50 µM | > 30 µM | IC50 [4]: 7.4 µM; IC50 [5]: 4.5 µM |
| CCCC[C@H](NC(=O)[C@H](C)c1c(C)[nH]c2ccc(O)cc12)c1ncc(-c2cc3ccccc3nc2OC)[nH]1 | 0.087 µM | 0.24 µM | 0.037 µM | 0.0552 µM | 0.0006 | 2.5 µM | 1.9 µM | inhibition (Histone deacetylase 3 [7]): Active; Activity [8]: Non-Toxic; Activity [9]: Non-Toxic; clearance [10]: 25 mL/min/kg; IC50 [11]: < 1 µM; IC50 [4]: 3.2 µM; IC50 [5]: 2.1 µM; F [12]: 26%; Ratio IC50 [13]: 10; half-life [14]: 1.2 h; Activity [15]: Non-Toxic; inhibition (Histone deacetylase 3 [16]): Active |
| CC[C@H](NC(=O)C1CN(C)C1)c1ncc(-c2cc3ccccc3nc2OC)[nH]1 | > 50 µM | > 40 µM | 23 µM | 28 µM |  |  |  |  |
| CCCC[C@H](NC(=O)Cc1c[nH]c2ccc(OC)cc12)c1ncc(-c2cc3ccccc3nc2OC)[nH]1 | 0.5 µM | 0.86 µM | 0.25 µM | 0.36 µM |  | 1.6 µM | 2.5 µM |  |
| CCCC[C@H](NC(=O)[C@H](C)c1c(C)[nH]c2ccc(OC)cc12)c1ncc(-c2cc3ccccc3nc2OC)[nH]1 | 0.12 µM | 0.3 µM | 0.047 µM | 0.21 µM |  | 2.9 µM | 2.9 µM |  |
| CCCC[C@H](NC(=O)Cc1c[nH]c2ccccc12)c1ncc(-c2cc3ccccc3nc2OC)[nH]1 | 2.7 µM | 40 µM | 0.77 µM | 0.34 µM |  | 3.4 µM | 4.4 µM |  |
| O=C(/C=C/c1cccc(S(=O)(=O)Nc2ccccc2)c1)NO [BELINOSTAT] |  |  |  |  | 0.138 |  |  |  |
| CCC[C@H](NC(=O)C1CN(C)C1)c1ncc(-c2cc3ccccc3nc2OC)[nH]1 | 3.4 µM | 11 µM | 0.39 µM | 0.3 µM |  |  |  |  |
| CCCCC[C@H](NC(=O)C1CN(C)C1)c1ncc(-c2cc3ccccc3nc2OC)[nH]1 | > 17 µM | > 40 µM | 4.7 µM | 3.5 µM |  |  |  |  |
| COc1nc2ccccc2cc1-c1cnc(CNC(=O)C2CN(C)C2)[nH]1 | > 50 µM |  |  | 15 µM |  |  |  |  |
| O=C(CCCCCCC(=O)Nc1ccccc1)NO [VORINOSTAT] |  |  |  |  | 0.75 |  |  |  |
| CCCC[C@H](NC(=O)C1CN(C)C1)c1ncc(-c2cc3ccccc3nc2OC)[nH]1 | 0.75 µM | 17 µM | 0.28 µM | 0.16 µM |  | 50 µM | > 30 µM | inhibition (Histone deacetylase 3 [7]): Active; Activity [8]: Non-Toxic; Activity [9]: Non-Toxic; Activity [15]: Non-Toxic; inhibition (Histone deacetylase 3 [16]): Active |
